Measurements from ChEMBL document CHEMBL5357066, “Development of Novel Membrane Disrupting Lipoguanidine Compounds Sensitizing Gram-Negative Bacteria to Antibiotics” (ACS Med Chem Lett, 2024).
Converted amounts (≈) assume the structure as drawn.

Experiments:
Enterococcus faecalis [1] = experiment: Antibacterial activity against vancomycin resistant Enterococcus faecalis NCTC 12201 assessed as bacterial growth inhibition incubated for overnight by microbroth dilution method; assay type: functional
How it was run: (§1)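 Microbroth dilution in Tryptic Soy Broth. DMSO stocks were diluted in TSB as 2-fold series. Overnight TSB cultures were back-diluted to OD 0.01 and mixed 1:1 with compound. Incubation was overnight at 37 °C. MIC is the lowest concentration with no visible growth (<0.1 OD600). DMSO at equivalent concentrations was checked.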

Klebsiella pneumoniae [2] = experiment: Synergistic antibacterial activity against […] Klebsiella pneumoniae M6 assessed as rifampicin MIC at <=0.25 times MIC incubated for overnight by microbroth dilution checkerboard assay; assay type: functional
How it was run: (§2)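 Checkerboard run under the MIC conditions (TSB, overnight, 37 °C). Antibiotic and lipoguanidine 2-fold series were combined on one plate before bacteria were added. Growth/no-growth was scored as for the MIC (<0.1 OD600). Single-agent MICs were measured on the same plates. Three independent repeats were done.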

Pseudomonas aeruginosa [3] = experiment: Synergistic antibacterial activity against Pseudomonas aeruginosa PAO1 assessed as bacterial growth inhibition incubated for overnight in presence of […] by microbroth dilution method relative to control; assay type: functional
How it was run: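 Fixed-concentration combination MIC in TSB. The first agent was set in a two-fold dilution series (100 µL/well), then 50 µL/well of the second agent at a fixed concentration was added; PMBN was fixed at 30 µg/mL. Bacteria at OD 0.02 (50 µL) went into 150 µL of compounds, overnight at 37 °C. MIC was the lowest concentration without visible growth (<0.1 OD600).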

Pseudomonas aeruginosa [4] = experiment: Synergistic antibacterial activity against Pseudomonas aeruginosa PAO1 assessed as fold change in rifampicin MIC at <=0.25 times MIC incubated for overnight by microbroth dilution checkerboard assay relative to rifampicin alone; assay type: functional
How it was run: (§3)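 Checkerboard microdilution in Tryptic Soy Broth, run like the MIC assay. Overnight TSB cultures were back-diluted to OD 0.01 and added 1:1 to the combined two-fold series of both agents, then incubated overnight at 37 °C. Growth/no-growth was called at <0.1 OD600. MICs alone were read on the same plates. FIC index came from the most synergistic well; three independent repeats, mean ± SD.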

Acinetobacter baumannii [5] = experiment: Synergistic antibacterial activity against Acinetobacter baumannii AYE assessed as fold change in rifampicin MIC at <=0.25 times MIC incubated for overnight by microbroth dilution checkerboard assay relative to rifampicin alone; assay type: functional
How it was run: (§4)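 Checkerboard microdilution under MIC conditions (TSB, overnight, 37 °C). Two-fold series of each agent were combined on one plate before bacteria were added, and single-agent MICs were measured on the same plate. FIC = sum of combination MIC/alone MIC for each agent, taken from the most synergistic well. Three independent repeats, mean ± SD. ≤0.5 was taken as strong synergy and 0.5–<1 as weak.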

Acinetobacter baumannii [6] = experiment: Synergistic antibacterial activity against Acinetobacter baumannii ATCC 17978 assessed as fold change in rifampicin MIC at <=0.25 times MIC incubated for overnight by microbroth dilution checkerboard assay relative to rifampicin alone; assay type: functional; how it was run: as §4
Acinetobacter baumannii [7] = experiment: Antibacterial activity against Acinetobacter baumannii ATCC 17978 assessed as bacterial growth inhibition incubated for overnight by microbroth dilution method; assay type: functional
How it was run: (§5)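 Broth microdilution in Tryptic Soy Broth. DMSO stocks were diluted in TSB as 2-fold series. Overnight TSB cultures were back-diluted to OD 0.01 and mixed 1:1 with compound. Incubation was overnight at 37 °C. MIC was the lowest concentration without visible growth (<0.1 OD600). DMSO vehicle was checked at equivalent concentrations.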

Staphylococcus aureus [8] = experiment: Antibacterial activity against methicillin resistant Staphylococcus aureus USA 300 assessed as bacterial growth inhibition incubated for overnight by microbroth dilution method; assay type: functional; how it was run: as §1
Klebsiella pneumoniae [9] = experiment: Antibacterial activity against Klebsiella pneumoniae M6 assessed as bacterial growth inhibition incubated for overnight by microbroth dilution method
Pseudomonas aeruginosa [10] = experiment: Antibacterial activity against Pseudomonas aeruginosa PAO1 assessed as bacterial growth inhibition incubated for overnight by microbroth dilution method; assay type: functional; how it was run: as §5
Staphylococcus aureus [11] = experiment: Antibacterial activity against methicillin resistant Staphylococcus aureus NCTC 13616 assessed as bacterial growth inhibition incubated for overnight by microbroth dilution method; assay type: functional; how it was run: as §1
Acinetobacter baumannii [12] = experiment: Synergistic antibacterial activity against Acinetobacter baumannii ATCC 17978 assessed as bacterial growth inhibition incubated for overnight in presence of PBMN by microbroth dilution method relative to control; assay type: functional
How it was run: (§6)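 Adapted broth microdilution in TSB. The test compound was in a 2-fold dilution series, with PMBN added at a fixed 30 µg/mL. Bacteria at OD 0.02 were added, and plates were incubated overnight at 37 °C. Growth/no growth was read as for the MIC (<0.1 OD600).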

Pseudomonas aeruginosa [13] = experiment: Synergistic antibacterial activity against Pseudomonas aeruginosa NCTC 13437 assessed as bacterial growth inhibition incubated for overnight in presence of PBMN by microbroth dilution method relative to control; assay type: functional; how it was run: as §6
Escherichia coli [14] = experiment: Antibacterial activity against Escherichia coli NCTC 12923 assessed as bacterial growth inhibition incubated for overnight by microbroth dilution method; assay type: functional; how it was run: as §5
Pseudomonas aeruginosa [15] = experiment: Antibacterial activity against Pseudomonas aeruginosa NCTC 13437 assessed as bacterial growth inhibition incubated for overnight by microbroth dilution method; assay type: functional; how it was run: as §5
Staphylococcus aureus [16] = experiment: Antibacterial activity against methicillin sensitive Staphylococcus aureus ATCC 9144 assessed as bacterial growth inhibition incubated for overnight by microbroth dilution method; assay type: functional; how it was run: as §1
Enterococcus faecium = experiment: Antibacterial activity against vancomycin resistant Enterococcus faecium NCTC 12204 assessed as bacterial growth inhibition incubated for overnight by microbroth dilution method; assay type: functional; how it was run: as §1
Klebsiella pneumoniae [17] = experiment: Synergistic antibacterial activity against Klebsiella pneumoniae NCTC 13368 assessed as bacterial growth inhibition incubated for overnight in presence of PBMN by microbroth dilution method relative to control; assay type: functional; how it was run: as §6
Escherichia coli [18] = experiment: Synergistic antibacterial activity against Escherichia coli NCTC 12923 assessed as fold change in rifampicin MIC at <=0.25 times MIC incubated for overnight by microbroth dilution checkerboard assay relative to rifampicin alone; assay type: functional; how it was run: as §4
Acinetobacter baumannii [19] = experiment: Synergistic antibacterial activity against Acinetobacter baumannii ATCC 17978 assessed as rifampicin MIC at <=0.25 times MIC incubated for overnight by microbroth dilution checkerboard assay; assay type: functional; how it was run: as §4
Pseudomonas aeruginosa [20] = experiment: Synergistic antibacterial activity against Pseudomonas aeruginosa NCTC 13437 assessed as fold change in rifampicin MIC at <=0.25 times MIC incubated for overnight by microbroth dilution checkerboard assay relative to rifampicin alone; assay type: functional; how it was run: as §3
Enterococcus faecalis [21] = experiment: Antibacterial activity against vancomycin sensitive Enterococcus faecalis NCTC 775 assessed as bacterial growth inhibition incubated for overnight by microbroth dilution method
Acinetobacter baumannii [22] = experiment: Synergistic antibacterial activity against Acinetobacter baumannii AYE assessed as bacterial growth inhibition incubated for overnight in presence of PBMN by microbroth dilution method relative to control; assay type: functional; how it was run: as §6
Escherichia coli [23] = experiment: Synergistic antibacterial activity against Escherichia coli NCTC 12923 assessed as bacterial growth inhibition incubated for overnight in presence of PBMN by microbroth dilution method relative to control; assay type: functional; how it was run: as §6
Klebsiella pneumoniae [24] = experiment: Antibacterial activity against ESBL Klebsiella pneumoniae NCTC 13368 assessed as bacterial growth inhibition incubated for overnight by microbroth dilution method
Klebsiella pneumoniae [25] = experiment: Synergistic antibacterial activity against Klebsiella pneumoniae NCTC 13368 assessed as rifampicin MIC at <=0.25 times MIC incubated for overnight by microbroth dilution checkerboard assay; assay type: functional; how it was run: as §4
Pseudomonas aeruginosa [26] = experiment: Synergistic antibacterial activity against Pseudomonas aeruginosa NCTC 13437 assessed as rifampicin MIC at <=0.25 times MIC incubated for overnight by microbroth dilution checkerboard assay; assay type: functional; how it was run: as §3
Klebsiella pneumoniae [27] = experiment: Synergistic antibacterial activity against Klebsiella pneumoniae M6 assessed as bacterial growth inhibition incubated for overnight in presence of PBMN by microbroth dilution method relative to control; assay type: functional; how it was run: as §6
Pseudomonas aeruginosa [28] = experiment: Synergistic antibacterial activity against Pseudomonas aeruginosa PAO1 assessed as rifampicin MIC at <=0.25 times MIC incubated for overnight by microbroth dilution checkerboard assay; assay type: functional; how it was run: as §3
Acinetobacter baumannii [29] = experiment: Antibacterial activity against Acinetobacter baumannii AYE assessed as bacterial growth inhibition incubated for overnight by microbroth dilution method; assay type: functional; how it was run: as §5
Acinetobacter baumannii [30] = experiment: Synergistic antibacterial activity against Acinetobacter baumannii AYE assessed as rifampicin MIC at <=0.25 times MIC incubated for overnight by microbroth dilution checkerboard assay; assay type: functional; how it was run: as §4
Staphylococcus aureus [31] = experiment: Antibacterial activity against methicillin sensitive Staphylococcus aureus 1199B assessed as bacterial growth inhibition incubated for overnight by microbroth dilution method; assay type: functional; how it was run: as §1
Klebsiella pneumoniae [32] = experiment: Synergistic antibacterial activity against Klebsiella pneumoniae NCTC 13368 assessed as fold change in rifampicin MIC at <=0.25 times MIC incubated for overnight by microbroth dilution checkerboard assay relative to rifampicin alone; assay type: functional; how it was run: as §2
Escherichia coli [33] = experiment: Synergistic antibacterial activity against Escherichia coli NCTC 12923 assessed as rifampicin MIC at <=0.25 times MIC incubated for overnight by microbroth dilution checkerboard assay; assay type: functional; how it was run: as §4

Row | Structure (SMILES) | MIC (Enterococcus faecalis [1]) [µg/mL] | MIC (Klebsiella pneumoniae [2]) [µg/mL] | fold change (FC) (Pseudomonas aeruginosa [4]) | fold change (FC) (Acinetobacter baumannii [5]) | fold change (FC) (Acinetobacter baumannii [6]) | MIC (Acinetobacter baumannii [7]) [µg/mL] | MIC (Staphylococcus aureus [8]) [µg/mL] | MIC (Klebsiella pneumoniae [9]) [µg/mL] | MIC (Pseudomonas aeruginosa [10]) [µg/mL] | MIC (Staphylococcus aureus [11]) [µg/mL] | MIC (Escherichia coli [14]) [µg/mL] | MIC (Pseudomonas aeruginosa [15]) [µg/mL] | MIC (Staphylococcus aureus [16]) [µg/mL] | MIC (Enterococcus faecium) [µg/mL] | fold change (FC) (Escherichia coli [18]) | MIC (Acinetobacter baumannii [19]) [µg/mL] | MIC (Enterococcus faecalis [21]) [µg/mL] | MIC (Klebsiella pneumoniae [24]) [µg/mL] | MIC (Acinetobacter baumannii [29]) [µg/mL] | MIC (Staphylococcus aureus [31]) [µg/mL] | other results
1 | CCCCC/C=C\C/C=C\CCCCCCCCNC(=N)NCCCCCCCCNC(=N)N | 4 (≈ 8.39 µM) | 0.5 | 0 | >=4 | >=4 | 4 (≈ 8.39 µM) | 2 (≈ 4.19 µM) | 16 (≈ 33.6 µM) | > 128 | 4 (≈ 8.39 µM) | 8 (≈ 16.8 µM) | > 128 | 2 (≈ 4.19 µM) | 2 (≈ 4.19 µM) | 0 | 1 | 4 (≈ 8.39 µM) | 32 (≈ 67.1 µM) | 16 (≈ 33.6 µM) | 2 (≈ 4.19 µM) | inhibition (INH) (Pseudomonas aeruginosa [3]): <20%; inhibition (INH) (Acinetobacter baumannii [12]): <20%; inhibition (INH) (Pseudomonas aeruginosa [13]): <20%; inhibition (INH) (Klebsiella pneumoniae [17]): <20%; fold change (FC) (Pseudomonas aeruginosa [20]): 0; inhibition (INH) (Acinetobacter baumannii [22]): <20%; inhibition (INH) (Escherichia coli [23]): <20%; MIC (Klebsiella pneumoniae [25]): 8 µg/mL; MIC (Pseudomonas aeruginosa [26]): 16 µg/mL; inhibition (INH) (Klebsiella pneumoniae [27]): <20%; MIC (Pseudomonas aeruginosa [28]): 16 µg/mL; MIC (Acinetobacter baumannii [30]): 1 µg/mL; fold change (FC) (Klebsiella pneumoniae [32]): >=4; MIC (Escherichia coli [33]): 8 µg/mL
2 | N=C(N)NCCCCCCCCNC(=N)N | > 128 | 16 | 0 | 0 | >=4 | > 128 | 128 (≈ 561 µM) | > 128 | > 128 | > 128 | > 128 | > 128 | 128 (≈ 561 µM) | > 128 | 0 | 1 | > 128 | > 128 | > 128 | > 128 | fold change (FC) (Pseudomonas aeruginosa [20]): 0; MIC (Klebsiella pneumoniae [25]): 32 µg/mL; MIC (Pseudomonas aeruginosa [26]): 32 µg/mL; MIC (Pseudomonas aeruginosa [28]): 32 µg/mL; MIC (Acinetobacter baumannii [30]): 8 µg/mL; fold change (FC) (Klebsiella pneumoniae [32]): 0; MIC (Escherichia coli [33]): 8 µg/mL
3 | CCCCCCCC/C=C\CCCCCCCCNC(=N)NCCCCCCCCNC(=N)N | 4 (≈ 8.35 µM) |  |  |  |  | 16 (≈ 33.4 µM) | 2 (≈ 4.18 µM) | 64 (≈ 134 µM) | > 128 | 4 (≈ 8.35 µM) | 32 (≈ 66.8 µM) | > 128 | 4 (≈ 8.35 µM) | 4 (≈ 8.35 µM) |  |  | 4 (≈ 8.35 µM) | 128 (≈ 267 µM) | 16 (≈ 33.4 µM) | 4 (≈ 8.35 µM) | 
